Values belong to the compound of their own block, whether it stands above or below them.
Columns and labels:
HL-60 [1] = experiment: Concentration which reduces by half the percentage of differentiated HL-60 cells induced by 1 x 10e-9 M Am80.; format: functional, cell-based; settings: Homo sapiens
Method in brief: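 Antagonism in HL-60 cells cotreated with 1 × 10^-9 M Am80 for 4 days, with Am80 alone and test compound alone run in parallel. Cells were seeded at about 8 × 10⁴/mL in RPMI1640/5% FBS, and compounds came from 2 mM ethanol stocks (final ethanol <0.5%). NBT reduction (0.2% NBT, 200 ng/mL TPA, 20 min, 37 °C) was counted on ≥200 cells. IC50 is the concentration halving the % of differentiated cells. Run at least twice.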

HL-60 [2] = experiment: Concentration which reduces by half the percentage of differentiated HL-60 cells; Inactive at 1 x 10e-6 M; format: functional, cell-based, Homo sapiens
[3] = target: T1, Retinoic acid receptor beta (Homo sapiens, UniProt P10826); experiment: Synergistic activity towards retinoic acid receptor-beta
T1 sequence (P10826 whole entry): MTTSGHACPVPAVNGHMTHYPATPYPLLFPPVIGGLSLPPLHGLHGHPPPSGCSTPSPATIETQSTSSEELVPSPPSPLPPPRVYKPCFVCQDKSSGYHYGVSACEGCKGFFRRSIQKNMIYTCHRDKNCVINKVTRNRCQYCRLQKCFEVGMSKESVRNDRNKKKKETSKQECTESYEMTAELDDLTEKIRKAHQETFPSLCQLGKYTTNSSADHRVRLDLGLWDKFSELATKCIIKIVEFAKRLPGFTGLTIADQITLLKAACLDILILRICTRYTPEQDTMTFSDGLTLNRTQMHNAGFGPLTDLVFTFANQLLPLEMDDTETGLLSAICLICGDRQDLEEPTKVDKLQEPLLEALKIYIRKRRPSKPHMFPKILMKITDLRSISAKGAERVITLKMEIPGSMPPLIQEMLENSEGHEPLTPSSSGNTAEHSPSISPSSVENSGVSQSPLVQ
Method in brief: (§1)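 Filter binding competition on the MBP-fused RARβ ligand-binding domain against 20 nM [³H]Am80. The IC50 for halving specific binding was converted to Ki via Ki = IC50/(1 + [L]/Kd).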

[4] = target: T2, Retinoic acid receptor alpha (Homo sapiens, UniProt P10276); experiment: Synergistic activity towards retinoic acid receptor-alpha
T2 sequence (P10276 whole entry): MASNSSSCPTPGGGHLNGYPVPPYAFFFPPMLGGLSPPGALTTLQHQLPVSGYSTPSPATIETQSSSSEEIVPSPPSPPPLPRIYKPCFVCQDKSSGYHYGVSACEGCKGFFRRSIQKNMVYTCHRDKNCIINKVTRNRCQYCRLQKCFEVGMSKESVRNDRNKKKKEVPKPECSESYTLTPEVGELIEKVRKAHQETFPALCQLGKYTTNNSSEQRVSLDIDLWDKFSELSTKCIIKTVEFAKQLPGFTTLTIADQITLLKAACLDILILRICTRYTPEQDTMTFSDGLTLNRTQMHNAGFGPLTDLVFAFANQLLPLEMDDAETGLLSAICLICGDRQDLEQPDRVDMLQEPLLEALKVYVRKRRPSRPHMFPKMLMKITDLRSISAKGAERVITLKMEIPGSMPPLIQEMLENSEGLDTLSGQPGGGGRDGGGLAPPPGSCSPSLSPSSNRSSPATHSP
Method in brief: (§2)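 Competitive nitrocellulose filter binding to recombinant RARα ligand-binding domain fused to maltose-binding protein, using 8 nM [³H]Am80 as tracer. IC50 for displacement of specific binding was converted to Ki by Ki = IC50/(1 + [L]/Kd).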

[5] = target: T3, Retinoic acid receptor RXR-alpha (Homo sapiens, UniProt P19793); experiment: Synergistic activity towards retinoid X receptor-alpha
T3 sequence (P19793 whole entry): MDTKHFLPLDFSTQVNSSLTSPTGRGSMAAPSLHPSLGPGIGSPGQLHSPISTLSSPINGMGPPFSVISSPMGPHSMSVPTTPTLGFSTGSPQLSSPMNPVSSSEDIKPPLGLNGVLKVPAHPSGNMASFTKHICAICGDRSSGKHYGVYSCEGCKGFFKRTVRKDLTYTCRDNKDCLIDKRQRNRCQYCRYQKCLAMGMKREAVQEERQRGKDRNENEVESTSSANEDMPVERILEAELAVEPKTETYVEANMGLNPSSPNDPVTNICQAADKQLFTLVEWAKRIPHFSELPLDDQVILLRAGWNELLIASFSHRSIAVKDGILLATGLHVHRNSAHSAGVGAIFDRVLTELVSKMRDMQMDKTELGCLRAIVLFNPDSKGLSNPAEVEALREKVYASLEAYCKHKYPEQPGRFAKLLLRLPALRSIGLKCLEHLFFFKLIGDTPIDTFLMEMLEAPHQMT

[6] = target: T4, Retinoic acid receptor RXR-gamma (Homo sapiens, UniProt P48443); experiment: Synergistic activity towards retinoid X receptor-gamma
T4 sequence (P48443 whole entry): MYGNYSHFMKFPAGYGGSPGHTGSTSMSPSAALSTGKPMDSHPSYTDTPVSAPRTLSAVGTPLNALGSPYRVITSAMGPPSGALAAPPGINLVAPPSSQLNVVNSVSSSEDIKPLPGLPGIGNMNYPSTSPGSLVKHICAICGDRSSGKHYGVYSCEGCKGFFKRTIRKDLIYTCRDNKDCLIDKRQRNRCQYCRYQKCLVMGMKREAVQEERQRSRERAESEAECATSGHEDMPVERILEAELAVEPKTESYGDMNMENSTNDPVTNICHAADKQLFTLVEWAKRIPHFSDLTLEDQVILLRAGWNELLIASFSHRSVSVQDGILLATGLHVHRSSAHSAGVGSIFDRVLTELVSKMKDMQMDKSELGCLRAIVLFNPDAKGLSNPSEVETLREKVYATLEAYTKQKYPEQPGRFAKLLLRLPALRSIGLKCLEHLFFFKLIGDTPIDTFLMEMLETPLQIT

[7] = target: T5, Retinoic acid receptor RXR-beta (Homo sapiens, UniProt P28702); experiment: Synergistic activity towards retinoid X receptor-beta
T5 sequence (P28702 whole entry): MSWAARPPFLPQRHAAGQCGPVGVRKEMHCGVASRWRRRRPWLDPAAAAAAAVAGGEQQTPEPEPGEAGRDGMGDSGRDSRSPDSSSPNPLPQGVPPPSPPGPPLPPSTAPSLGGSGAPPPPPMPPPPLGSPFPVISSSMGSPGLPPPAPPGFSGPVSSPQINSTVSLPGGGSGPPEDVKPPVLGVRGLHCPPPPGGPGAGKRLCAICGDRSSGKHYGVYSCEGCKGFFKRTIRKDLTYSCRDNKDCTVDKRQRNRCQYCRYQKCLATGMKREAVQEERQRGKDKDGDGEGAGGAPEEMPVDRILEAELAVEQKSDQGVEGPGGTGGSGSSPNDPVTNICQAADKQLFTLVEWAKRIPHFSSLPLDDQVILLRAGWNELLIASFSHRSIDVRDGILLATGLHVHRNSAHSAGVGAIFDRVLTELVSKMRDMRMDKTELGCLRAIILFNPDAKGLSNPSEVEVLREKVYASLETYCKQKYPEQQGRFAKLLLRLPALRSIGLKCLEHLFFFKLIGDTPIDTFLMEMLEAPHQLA

HL-60 [8] = experiment: Concentration of a compound which induces HL-60 cell differentiation to the extent of 50%; inactive below 1.0E-6M test compound; format: functional, cell-based, Homo sapiens
[9] = target: T4, Retinoic acid receptor RXR-gamma; experiment: Antagonistic activity towards retinoid X receptor-gamma; format: functional
[10] = target: T1, Retinoic acid receptor beta; experiment: Antagonistic activity towards retinoic acid receptor-beta; format: functional; method in brief: as §1
[11] = target: T5, Retinoic acid receptor RXR-beta; experiment: Antagonistic activity towards retinoid X receptor-beta; format: functional
[12] = target: T2, Retinoic acid receptor alpha; experiment: Antagonistic activity towards retinoic acid receptor-alpha; format: functional; method in brief: as §2
[13] = target: T3, Retinoic acid receptor RXR-alpha; experiment: Antagonistic activity towards retinoid X receptor-alpha; format: functional
[14] = target: T6, Retinoic acid receptor gamma (Homo sapiens, UniProt P13631); experiment: Antagonistic activity towards retinoic acid receptor-gamma; format: functional
T6 sequence (P13631 whole entry): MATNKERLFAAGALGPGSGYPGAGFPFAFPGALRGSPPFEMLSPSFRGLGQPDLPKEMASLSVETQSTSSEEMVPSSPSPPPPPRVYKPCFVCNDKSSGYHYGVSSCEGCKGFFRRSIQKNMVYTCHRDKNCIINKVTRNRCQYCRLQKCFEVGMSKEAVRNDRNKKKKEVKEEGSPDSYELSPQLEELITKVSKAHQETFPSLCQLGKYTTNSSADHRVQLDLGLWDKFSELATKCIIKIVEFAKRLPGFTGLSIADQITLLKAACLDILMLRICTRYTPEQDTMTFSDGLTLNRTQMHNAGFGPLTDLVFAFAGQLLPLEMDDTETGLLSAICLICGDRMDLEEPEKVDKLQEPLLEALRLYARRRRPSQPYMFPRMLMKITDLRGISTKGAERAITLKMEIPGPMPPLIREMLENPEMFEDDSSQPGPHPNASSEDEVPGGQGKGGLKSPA
Method in brief: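 Recombinant RARγ in a nitrocellulose filter competitive binding assay with 4 nM [³H]-9-cis-retinoic acid (diluted with cold ligand to 8 Ci/mmol). Ki = IC50/(1 + [L]/Kd).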

SMILES: CC(C)c1cc2c(cc1C(C)C)N(C)c1ccccc1C(c1ccc(C(=O)O)cc1)=N2
- IC50 (HL-60 [2]): Not Active

SMILES: CC1(C)CCC(C)(C)c2cc3c(cc21)Cc1ccccc1N=C3c1ccc(C(=O)O)cc1
- Ki [3]: 810 nM
- Ki [4]: 1600 nM
- Ki [5]: 1800 nM
- Ki [6]: 1000 nM
- Ki [7]: 790 nM

SMILES: CN1c2ccc(C(C)(C)C)cc2N=C(c2ccc(C(=O)O)cc2)c2ccccc21
- IC50 (HL-60 [1]): > 1000 nM

SMILES: CN1c2cc3c(cc2N=C(c2ccc(C(=O)O)cc2)c2cc4c(cc21)C(C)(C)CCC4(C)C)C(C)(C)CCC3(C)C
- IC50 (HL-60 [1]): 830 nM

SMILES: CC1(C)CCC(C)(C)c2cc3c(cc21)NC(=O)CN=C3c1ccc(C(=O)O)cc1
- EC50 (HL-60 [8]): Not Active

SMILES: CC1c2ccccc2N=C(c2ccc(C(=O)O)cc2)c2cc3c(cc21)C(C)(C)CCC3(C)C (centres undefined)
- Ki [4]: 2000 nM

SMILES: CN1c2ccccc2N=C(c2ccc(C(=O)O)cc2)c2cc(C(C)(C)C)ccc21
- EC50 (HL-60 [8]): Not Active

SMILES: CCCCCCCN1c2cc3c(cc2N=C(c2ccc(C(=O)O)cc2)c2ccccc21)C(C)(C)CCC3(C)C
- IC50 (HL-60 [1]): 210 nM

SMILES: CN1c2ccccc2N=C(c2ccc(C(=O)O)cc2)c2cc(-c3ccccc3)ccc21
- EC50 (HL-60 [8]): Not Active

SMILES: CC1(C)CCC(C)(C)c2cc3c(cc21)Sc1ccccc1N=C3c1ccc(C(=O)O)cc1
- Ki [3]: 320 nM
- Ki [4]: 900 nM
- Ki [5]: 900 nM
- Ki [6]: 620 nM
- Ki [7]: 400 nM

SMILES: CN1c2ccccc2N=C(c2ccc(C(=O)O)cc2)c2ccccc21
- EC50 (HL-60 [8]): Not Active

SMILES: CN1c2ccccc2N=C(c2ccc(C(=O)O)cc2)c2cc(Br)ccc21
- EC50 (HL-60 [8]): Not Active

SMILES: CN1c2ccc(C34CC5CC(CC(C5)C3)C4)cc2N=C(c2ccc(C(=O)O)cc2)c2ccccc21
- IC50 (HL-60 [2]): Not Active

Results, then the compound that gave them:

- IC50 (HL-60 [1]): 120 nM
SMILES: CN1c2cc3c(cc2N=C(c2ccc(C(=O)O)cc2)c2c1ccc1ccccc21)C(C)(C)CCC3(C)C

- Ki [9]: 1500 nM
- Ki [10]: 500 nM
- IC50 (HL-60 [1]): 36 nM
- Ki [11]: 1700 nM
- Ki [12]: 1300 nM
- Ki [13]: 3800 nM
- Ki [14]: 490 nM
SMILES: CN1c2cc3c(cc2N=C(c2ccc(C(=O)O)cc2)c2ccc4ccccc4c21)C(C)(C)CCC3(C)C

- Ki [3]: 680 nM
- Ki [5]: 1900 nM
- Ki [6]: 1000 nM
- Ki [7]: 640 nM
SMILES: CN1c2ccccc2N=C(c2ccc(C(=O)O)cc2)c2cc3c(cc21)C(C)(C)CCC3(C)C

- Ki [3]: 320 nM
- Ki [4]: 980 nM
- Ki [5]: 3800 nM
- Ki [6]: 2100 nM
- Ki [7]: 1200 nM
SMILES: CC1(C)CCC(C)(C)c2cc3c(cc21)Oc1ccccc1N=C3c1ccc(C(=O)O)cc1

- IC50 (HL-60 [1]): 320 nM
SMILES: CN1c2cc3c(cc2N=C(c2ccc(C(=O)O)cc2)c2ccc4cc5ccccc5cc4c21)C(C)(C)CCC3(C)C

- IC50 (HL-60 [1]): 350 nM
SMILES: CN1c2cc3c(cc2N=C(c2ccc(C(=O)O)cc2)c2c1c1ccccc1c1ccccc21)C(C)(C)CCC3(C)C

- IC50 (HL-60 [1]): 130 nM
SMILES: CCCN1c2cc3c(cc2N=C(c2ccc(C(=O)O)cc2)c2ccccc21)C(C)(C)CCC3(C)C

- Ki [10]: 220 nM
- IC50 (HL-60 [1]): 150 nM
- Ki [12]: 1400 nM
SMILES: CN1c2cc3c(cc2N=C(c2ccc(C(=O)O)cc2)c2ccccc21)C(C)(C)CCC3(C)C

Source: ChEMBL document CHEMBL1130267, “Regulation of retinoidal actions by diazepinylbenzoic acids. Retinoid synergists which activate the RXR-RAR heterodimers” (J Med Chem, 1997)
